Measurements from ChEMBL document CHEMBL3856229, “Hybrid Antibiotic Overcomes Resistance in P. aeruginosa by Enhancing Outer Membrane Penetration and Reducing Efflux” (J Med Chem, 2016).

Experiments:
[1] = system: Pseudomonas aeruginosa; test: Antibacterial activity against multidrug/extremely drug-resistant/colistin-susceptible Pseudomonas aeruginosa isolate 264-104354; assay type: functional
[2] = system: Escherichia coli; test: Antibacterial activity against fluoroquinolone resistant Escherichia coli isolate 91191 harboring beta-lactamase CTX-M-14/TEM-1; assay type: functional
[3] = system: Pseudomonas aeruginosa; test: Antibacterial activity against gentamicin-resistant Pseudomonas aeruginosa isolate CAN-ICU 62308 after 24 hrs by microtitre broth dilution method; assay type: functional; conditions: isolate CAN-ICU 62308, 24 h
[4] = system: Escherichia coli; test: Antibacterial activity against gentamicin/tobramycin/ciprofloxacin-resistant Escherichia coli isolate CANWARD-2011 97615 harboring AAC3-2A after 24 hrs by microtitre broth dilution method; assay type: functional; conditions: isolate CANWARD-2011 97615, 24 h
[5] = system: Escherichia coli; test: Antibacterial activity against fluoroquinolone resistant Escherichia coli isolate 89439 harboring beta-lactamase CTX-M-15/OXA-1; assay type: functional
[6] = system: Pseudomonas aeruginosa; test: Induction of cytoplasmic membrane depolarization in Pseudomonas aeruginosa PAO1 by DiSC3(5) dye based fluorescence assay; assay type: functional
[7] = system: Pseudomonas aeruginosa; test: Antibacterial activity against multidrug/extremely drug-resistant/colistin-susceptible Pseudomonas aeruginosa isolate 101885; assay type: functional
[8] = system: Escherichia coli; test: Antibacterial activity against fluoroquinolone resistant Escherichia coli isolate 90087 harboring beta-lactamase CTX-M-15/OXA-1; assay type: functional
[9] = system: Pseudomonas aeruginosa; test: Antibacterial activity against extremely drug-resistant Pseudomonas aeruginosa isolate 104354 infected in Galleria mellonella assessed as larvae survival administered as single dose measured after 24 to 96 hrs; assay type: functional
Method in brief: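 Galleria mellonella larvae were infected with 10^6 CFU of XDR P. aeruginosa #104354, resistant to all antipseudomonal classes except colistin. A single injected drug dose was given 2 h post-infection: 50 mg/kg with survival read at 24 h, or 75 mg/kg with survival read at 96 h. Controls were infected untreated larvae and PBS-injected larvae. Two independent experiments of 15 larvae each (n = 30).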

[10] = system: Pseudomonas aeruginosa; test: Antibacterial activity against multidrug/extremely drug-resistant/Pseudomonas aeruginosa isolate PA260-97103 in presence of <= 4 ug/ml of ciprofloxacin (reference value: 1 ug/ml); assay type: functional
[11] = system: Pseudomonas aeruginosa; test: Antibacterial activity against multidrug/extremely drug-resistant/colistin-susceptible Pseudomonas aeruginosa isolate 259-96918; assay type: functional
[12] = system: Pseudomonas aeruginosa; test: Antibacterial activity against multidrug-resistant/tobramycin-susceptible Pseudomonas aeruginosa isolate 85322; assay type: functional
[13] = system: Escherichia coli; test: Antibacterial activity against fluoroquinolone resistant Escherichia coli isolate 80083 harboring beta-lactamase CTX-M-15/OXA-1; assay type: functional
[14] = system: Escherichia coli; test: Antibacterial activity against fluoroquinolone resistant Escherichia coli isolate 98550 harboring beta-lactamase CTX-M-15/OXA-1; assay type: functional
[15] = system: Pseudomonas aeruginosa; test: Antibacterial activity against Pseudomonas aeruginosa PAO1 assessed as fractional inhibitory concentration index after 18 hrs in presence of colistin by checkerboard method; assay type: functional
Method in brief: (§1)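 Checkerboard combinations of the hybrid with each partner antibiotic were tested against P. aeruginosa PAO1. Interaction is expressed as the fractional inhibitory concentration (FIC) index: ≤0.5 means synergy, 1–2 no interaction, ≥4 antagonism.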

[16] = system: Enterococcus faecalis; test: Antibacterial activity against Enterococcus faecalis ATCC 29212 after 24 hrs by microtitre broth dilution method; assay type: functional; conditions: ATCC 29212, 24 h
[17] = system: Escherichia coli; test: Antibacterial activity against gentamicin-resistant Escherichia coli isolate CAN-ICU 61714 after 24 hrs by microtitre broth dilution method; assay type: functional; conditions: isolate CAN-ICU 61714, 24 h
[18] = system: Pseudomonas aeruginosa; test: Antibacterial activity against Pseudomonas aeruginosa PAO1 assessed as fractional inhibitory concentration index after 18 hrs in presence of gentamicin by checkerboard method; assay type: functional; method in brief: as §1
[19] = system: Pseudomonas aeruginosa; test: Antibacterial activity against pandrug-resistant Pseudomonas aeruginosa isolate 101243; assay type: functional
[20] = system: Pseudomonas aeruginosa; test: Potentiation of ciprofloxacin induced antibacterial activity against multidrug/extremely drug-resistant Pseudomonas aeruginosa isolate PA262-101856 assessed as ciprofloxacin MIC at <= […] ug/ml (reference value: […] to […] ug/ml); assay type: functional
[21] = system: Pseudomonas aeruginosa; test: Antibacterial activity against multidrug/extremely drug-resistant/colistin-susceptible Pseudomonas aeruginosa isolate 260-97103; assay type: functional
[22] = system: Enterococcus faecium; test: Antibacterial activity against Enterococcus faecium ATCC 27270 after 24 hrs by microtitre broth dilution method; assay type: functional; conditions: ATCC 27270, 24 h
[23] = system: Pseudomonas aeruginosa; test: Potentiation of moxifloxacin induced antibacterial activity against pandrug-resistant Pseudomonas aeruginosa isolate 101243 assessed as moxifloxacin MIC at <= […] ug/ml (reference value: 8 ug/ml); assay type: functional
[24] = Inhibition of Pseudomonas aeruginosa DNA gyrase A assessed as inhibition of DNA supercoiling using PBR322 DNA as substrate after 30 mins by SYBR Gold staining based agarose gel electrophoresis
[25] = system: Pseudomonas aeruginosa; test: Antibacterial activity against multidrug-resistant/tobramycin-susceptible Pseudomonas aeruginosa isolate 84745; assay type: functional
[26] = system: Escherichia coli; test: Antibacterial activity against fluoroquinolone resistant Escherichia coli isolate 87164 harboring beta-lactamase CTX-M-15/TEM-1; assay type: functional
[27] = system: Pseudomonas aeruginosa; test: Antibacterial activity against gentamicin/tobramycin-resistant Pseudomonas aeruginosa isolate CANWARD-2011 96846 after 24 hrs by microtitre broth dilution method; assay type: functional; conditions: isolate CANWARD-2011 96846, 24 h
[28] = system: Pseudomonas aeruginosa; test: Antibacterial activity against Pseudomonas aeruginosa PAO1 assessed as fractional inhibitory concentration index after 18 hrs in presence of chloramphenicol by checkerboard method; assay type: functional; method in brief: as §1
[29] = system: Staphylococcus aureus; test: Antibacterial activity against Staphylococcus aureus ATCC 29213 after 24 hrs by microtitre broth dilution method; assay type: functional; conditions: ATCC 29213, 24 h
[30] = system: Pseudomonas aeruginosa; test: Potentiation of moxifloxacin induced antibacterial activity against multidrug/extremely drug-resistant Pseudomonas aeruginosa isolate PA260-97103 assessed as moxifloxacin MIC at <= […] ug/ml (reference value: […] to […] ug/ml); assay type: functional
[31] = system: Pseudomonas aeruginosa; test: Antimicrobial activity against Pseudomonas aeruginosa PAO750; assay type: functional
Method in brief: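 MICs were measured in PAO1 and in PAO750. PAO750 is a PAO1 derivative lacking the MexAB-OprM, MexCD-OprJ, MexEF-OprN, MexJK and MexXY efflux pumps and the outer membrane protein OpmH.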

[32] = system: Escherichia coli; test: Antibacterial activity against fluoroquinolone resistant Escherichia coli isolate 88273 harboring beta-lactamase CTX-M-15/TEM-1/OXA-1; assay type: functional
[33] = system: Stenotrophomonas maltophilia; test: Antibacterial activity against Stenotrophomonas maltophilia isolate CAN-ICU 62584 after 24 hrs by microtitre broth dilution method; assay type: functional; conditions: isolate CAN-ICU 62584, 24 h
[34] = system: Pseudomonas aeruginosa; test: Antibacterial activity against multidrug/extremely drug-resistant Pseudomonas aeruginosa isolate PA260-97103 in presence of <= 4 ug/ml of moxifloxacin (reference value: 1 ug/ml); assay type: functional
[35] = system: Escherichia coli; test: Antibacterial activity against amikacin-resistant Escherichia coli isolate CAN-ICU 63074 after 24 hrs by microtitre broth dilution method; assay type: functional; conditions: isolate CAN-ICU 63074, 24 h
[36] = system: Escherichia coli; test: Antibacterial activity against fluoroquinolone resistant Escherichia coli isolate 85332 harboring beta-lactamase CTX-M-14/TEM-1; assay type: functional

Question: With COc1c(N2C[C@@H]3CCCN(CCCCCCCCCCCCO[C@@H]4[C@@H](O[C@H]5O[C@H](CO)[C@@H](O)[C@H](N)[C@H]5O)[C@H](N)C[C@H](N)[C@H]4O[C@H]4O[C@H](CN)[C@@H](O)C[C@H]4N)[C@@H]3C2)c(F)cc2c(=O)c(C(=O)O)cn(C3CC3)c12.Cl.Cl.Cl.Cl.Cl as the compound, how does the MIC [1] read?
Answer: The MIC was 4 µg/mL.

Question: What about the MIC [2] of the same compound?
Answer: The MIC was no less than 64 µg/mL.

Question: And the MIC [3]?
Answer: The MIC was 8 µg/mL.

Question: And the MIC [4]?
Answer: The MIC was 128 µg/mL.

Question: And the MIC [5]?
Answer: Its MIC is no less than 64 µg/mL.

Question: What about the Activity [6] of the same compound?
Answer: The Activity was “Dose-dependent effect”.

Question: What about the MIC [7] of the same compound?
Answer: Its MIC is 8 µg/mL.

Question: And the MIC [8]?
Answer: The MIC was no less than 64 µg/mL.

Question: What about the Activity [9] of the same compound?
Answer: Its Activity is “Dose-dependent effect”.

Question: What about the MIC [10] of the same compound?
Answer: Its MIC is less than 0.25 µg/mL.

Question: And the MIC [11]?
Answer: Its MIC is 2 µg/mL.

Question: And the MIC [12]?
Answer: The MIC was 8 µg/mL.

Question: And the MIC [13]?
Answer: The MIC was no less than 64 µg/mL.

Question: And the MIC [14]?
Answer: The MIC was no less than 64 µg/mL.

Question: And the “fractional inhibitory concentration index (FICI)” value [15]?
Answer: Its value is 0.37.

Question: What about the MIC [16] of the same compound?
Answer: The MIC was 4 µg/mL.

Question: And the MIC [17]?
Answer: Its MIC is 4 µg/mL.

Question: And the “fractional inhibitory concentration index (FICI)” value [18]?
Answer: The value was 5.

Question: And the MIC [19]?
Answer: The MIC was 8 µg/mL.

Question: What about the MIC [20] of the same compound?
Answer: Its MIC is 1 µg/mL.

Question: And the MIC [21]?
Answer: Its MIC is 1 µg/mL.

Question: What about the MIC [22] of the same compound?
Answer: The MIC was 16 µg/mL.

Question: And the MIC [23]?
Answer: Its MIC is 0.06 µg/mL.

Question: And the IC50 [24]?
Answer: Its IC50 is 54.7 µM.

Question: And the MIC [25]?
Answer: Its MIC is 8 µg/mL.

Question: And the MIC [26]?
Answer: Its MIC is no less than 64 µg/mL.

Question: What about the MIC [27] of the same compound?
Answer: The MIC was 4 µg/mL.

Question: And the “fractional inhibitory concentration index (FICI)” value [28]?
Answer: Its value is 0.15.

Question: And the MIC [29]?
Answer: Its MIC is 1 µg/mL.

Question: What about the MIC [30] of the same compound?
Answer: Its MIC is 1 µg/mL.

Question: What about the MIC [31] of the same compound?
Answer: Its MIC is 0.5 µg/mL.

Question: And the MIC [32]?
Answer: Its MIC is no less than 64 µg/mL.

Question: What about the MIC [33] of the same compound?
Answer: The MIC was 32 µg/mL.

Question: And the MIC [34]?
Answer: Its MIC is 0.25 µg/mL.

Question: What about the MIC [35] of the same compound?
Answer: The MIC was 4 µg/mL.

Question: What about the MIC [36] of the same compound?
Answer: Its MIC is no less than 64 µg/mL.
